Results from ChEMBL document CHEMBL1141218, “Further structure-activity relationship studies of piperidine-based monoamine transporter inhibitors: effects of piperidine ring stereochemistry on potency. Identification of norepinephrine transporter selective ligands and broad-spectrum transporter inhibitors” (J Med Chem, 2005).

What was measured:
[1] = molecular target: Sodium-dependent serotonin transporter (Rattus norvegicus, UniProt P31652); assay: Ability to inhibit [3H]5-HT uptake through SERT in rat synaptosomes; type: subcellular, Brain
Method in brief: (§1)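 Uptake inhibition values given as Ki. Each experiment tested six drug concentrations in triplicate, with two to four independent experiments per compound. Values are means ± SEM.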

[2] = molecular target: Sodium-dependent dopamine transporter (Rattus norvegicus, UniProt P23977); assay: Ability to inhibit [3H]DA uptake through DAT in rat synaptosomes; type: subcellular, Brain; method in brief: as §1
[3] = molecular target: Norepinephrine transporter (Rattus norvegicus, UniProt Q9WTR4); assay: Ability to inhibit [3H]NE uptake through NET in rat synaptosomes; type: subcellular, Brain; method in brief: as §1
[4] = molecular target: Monoamine transporters; serotonin & dopamine (Rattus norvegicus) (UniProt P31652+P23977); assay: Selectivity towards rat SERT over DAT; type: protein assay
Sequence of Monoamine transporters; serotonin & dopamine (Rattus norvegicus) (P23977 whole entry, looked up): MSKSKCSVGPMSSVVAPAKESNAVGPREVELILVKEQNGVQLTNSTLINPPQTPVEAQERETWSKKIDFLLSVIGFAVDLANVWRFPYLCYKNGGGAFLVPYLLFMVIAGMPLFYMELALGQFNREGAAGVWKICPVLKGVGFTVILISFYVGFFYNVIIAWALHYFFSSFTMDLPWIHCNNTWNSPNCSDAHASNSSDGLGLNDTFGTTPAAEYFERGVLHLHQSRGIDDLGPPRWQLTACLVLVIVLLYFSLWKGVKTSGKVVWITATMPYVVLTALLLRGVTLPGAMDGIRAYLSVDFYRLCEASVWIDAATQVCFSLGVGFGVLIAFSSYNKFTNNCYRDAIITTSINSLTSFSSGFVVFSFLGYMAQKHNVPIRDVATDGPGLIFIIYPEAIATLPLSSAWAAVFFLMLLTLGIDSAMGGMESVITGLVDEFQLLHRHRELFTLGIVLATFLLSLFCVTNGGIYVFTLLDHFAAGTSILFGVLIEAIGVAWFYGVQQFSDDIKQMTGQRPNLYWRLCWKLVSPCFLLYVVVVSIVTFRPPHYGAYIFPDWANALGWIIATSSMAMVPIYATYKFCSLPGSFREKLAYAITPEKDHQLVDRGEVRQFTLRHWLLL
Sequence of Monoamine transporters; serotonin & dopamine (Rattus norvegicus) (P31652 whole entry, looked up): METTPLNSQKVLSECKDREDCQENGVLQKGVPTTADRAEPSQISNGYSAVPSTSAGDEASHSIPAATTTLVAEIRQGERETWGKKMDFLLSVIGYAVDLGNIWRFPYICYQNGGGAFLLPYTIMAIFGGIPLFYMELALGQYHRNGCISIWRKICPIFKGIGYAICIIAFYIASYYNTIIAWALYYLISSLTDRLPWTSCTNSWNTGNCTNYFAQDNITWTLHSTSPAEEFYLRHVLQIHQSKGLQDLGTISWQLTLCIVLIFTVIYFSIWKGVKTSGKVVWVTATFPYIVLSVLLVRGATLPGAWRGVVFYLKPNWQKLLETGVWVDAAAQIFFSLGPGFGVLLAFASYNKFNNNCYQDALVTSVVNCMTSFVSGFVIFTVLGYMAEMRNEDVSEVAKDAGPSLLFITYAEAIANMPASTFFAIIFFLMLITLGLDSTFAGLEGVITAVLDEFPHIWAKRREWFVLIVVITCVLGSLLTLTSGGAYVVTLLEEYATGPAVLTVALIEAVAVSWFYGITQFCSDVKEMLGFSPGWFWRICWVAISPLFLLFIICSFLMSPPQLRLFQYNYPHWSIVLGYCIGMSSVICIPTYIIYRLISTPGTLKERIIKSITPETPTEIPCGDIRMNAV

Sequence of Sodium-dependent serotonin transporter (P31652 whole entry): as the sequence (P31652 whole entry, looked up) above
Sequence of Norepinephrine transporter (Q9WTR4 whole entry): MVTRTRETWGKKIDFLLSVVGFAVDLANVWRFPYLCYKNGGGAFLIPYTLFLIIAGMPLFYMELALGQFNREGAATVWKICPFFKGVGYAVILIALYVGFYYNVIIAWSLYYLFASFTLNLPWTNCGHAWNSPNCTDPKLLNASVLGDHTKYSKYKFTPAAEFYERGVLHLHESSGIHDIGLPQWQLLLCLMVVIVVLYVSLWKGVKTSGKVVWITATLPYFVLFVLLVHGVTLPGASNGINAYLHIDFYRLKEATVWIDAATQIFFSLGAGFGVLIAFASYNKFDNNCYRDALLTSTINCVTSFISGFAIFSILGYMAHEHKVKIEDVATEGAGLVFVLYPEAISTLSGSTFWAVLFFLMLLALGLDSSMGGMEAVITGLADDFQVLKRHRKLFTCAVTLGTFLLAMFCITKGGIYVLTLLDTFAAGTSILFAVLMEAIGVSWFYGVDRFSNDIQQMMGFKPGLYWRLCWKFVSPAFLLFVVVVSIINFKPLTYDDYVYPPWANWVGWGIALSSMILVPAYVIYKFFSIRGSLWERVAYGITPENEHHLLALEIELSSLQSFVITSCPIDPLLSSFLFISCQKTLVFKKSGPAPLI
Sequence of Sodium-dependent dopamine transporter (P23977 whole entry): as the sequence (P23977 whole entry, looked up) above

Compound | Ki [1] [nM] | Ki [2] [nM] | Ki [3] [nM] | Ratio Ki [4]
COC(=O)CSC[C@H]1CN(C)CC[C@H]1c1ccc(Cl)cc1 | 403 | 598 | 98 | 0.67
CC(=O)OCCSC[C@@H]1CN(C)CC[C@@H]1c1ccc(Cl)cc1 | 469 | 46 | 30 | 10.1
CN1CC[C@@H](c2ccc(Cl)cc2)[C@H](CSCCOC(=O)c2ccccc2)C1 | 71 | 378 | 56 | 0.19
CNC(=O)CSC[C@H]1CN(C)CC[C@H]1c1ccc(Cl)cc1 | 1770 | 215 | – | –
CC(=O)OCCSC[C@H]1CN(C)CC[C@H]1c1ccc(Cl)cc1 | 125 | 177 | 610 | 0.71
CN1CC[C@H](c2ccc(Cl)cc2)[C@H](CSCC(=O)N(C)C)C1 | 8.8 | 17 | 63 | 0.53
CN1CC[C@@H](c2ccc(Cl)cc2)[C@H](CSCC(=O)N(C)C)C1 | 186 | > 3000 | 218 | < 0.06
CC(C)NC(=O)CSC[C@@H]1CN(C)CC[C@H]1c1ccc(Cl)cc1 | 138 | 663 | 67 | 0.21
CN1CC[C@@H](c2ccc(Cl)cc2)[C@H](CSCCO)C1 | 129 | 185 | 123 | 0.69
CNC(=O)CSC[C@@H]1CN(C)CC[C@H]1c1ccc(Cl)cc1 | 116 | 164 | – | –
CN1CC[C@@H](c2ccc(Cl)cc2)[C@H](CSCC(=O)N2CCCCC2)C1 | 190 | > 3000 | 82 | < 0.06
CN1CC[C@H](c2ccc(Cl)cc2)[C@H](CSCC(=O)NCc2ccccc2)C1 | 23 | 3.9 | 85 | 5.81
CN1CC[C@@H](c2ccc(Cl)cc2)[C@@H](CSCC(=O)Nc2ccccc2)C1 | 91 | 80 | 1060 | 1.13
CN1CC[C@@H](c2ccc(Cl)cc2)[C@@H](CSCC(=O)Nc2cccc3ccccc23)C1 | 108 | 102 | 101 | 1.06
CNC(=O)CSC[C@@H]1CN(C)CC[C@@H]1c1ccc(Cl)cc1 | 347 | 311 | – | –
CN1CC[C@@H](c2ccc(Cl)cc2)[C@@H](CSCCO)C1 | 305 | 160 | > 3000 | 1.91
COC(=O)CSC[C@@H]1CN(C)CC[C@H]1c1ccc(Cl)cc1 | 69 | 2620 | 57 | 0.03

Compound | Ki [1] [nM] | Ki [2] [nM] | Ki [3] [nM] | Ratio Ki [4]
CC(C)NC(=O)CSC[C@@H]1CN(C)CC[C@@H]1c1ccc(Cl)cc1 | 154 | 13 | 16 | 11.5
CN1CC[C@@H](c2ccc(Cl)cc2)[C@H](CSCC(=O)NCc2ccccc2)C1 | 753 | 1570 | 32 | 0.48
CN1CC[C@@H](c2ccc(Cl)cc2)[C@@H](CSCCOC(=O)c2ccccc2)C1 | 270 | 1470 | 143 | 0.18
COC(=O)[C@H]1CN(C)CC[C@H]1c1ccc(Cl)cc1 | 56 | 1560 | 415 | 0.04
CN1CC[C@@H](c2ccc(Cl)cc2)[C@@H](CSCC(=O)N(C)C)C1 | 173 | 176 | 47 | 0.98
CN1CC[C@@H](c2ccc(Cl)cc2)[C@H](CSCC(N)=O)C1 | 545 | 1100 | 53 | 0.49
CN1CC[C@@H](c2ccc(Cl)cc2)[C@@H](CSCC(=O)NCc2ccccc2)C1 | 22 | 302 | 54 | 0.07
CN1CC[C@@H](c2ccc(Cl)cc2)[C@H](CSCC(=O)NCCc2ccccc2)C1 | 68 | 23 | 178 | 2.97
CN1CC[C@H](c2ccc(Cl)cc2)[C@H](CSCCO)C1 | 185 | 37 | 26 | 5
COC(=O)CSC[C@@H]1CN(C)CC[C@@H]1c1ccc(Cl)cc1 | 182 | 38 | 22 | 4.88
CC(C)NC(=O)CSC[C@H]1CN(C)CC[C@H]1c1ccc(Cl)cc1 | 36 | 142 | 11 | 0.25
CN1CC[C@H](c2ccc(Cl)cc2)[C@H](CSCC(N)=O)C1 | 21 | 54 | 69 | 0.39
CN1CC[C@H](c2ccc(Cl)cc2)[C@H](CSCC(=O)N2CCCCC2)C1 | 42 | 34 | 13 | 1.22
CC(=O)OCCSC[C@@H]1CN(C)CC[C@H]1c1ccc(Cl)cc1 | 130 | 536 | 52 | 0.24
CN1CC[C@@H](c2ccc(Cl)cc2)[C@@H](CSCC(=O)NCCc2ccccc2)C1 | 121 | 112 | 100 | 1.08
CN1CC[C@@H](c2ccc(Cl)cc2)[C@@H](CSCC(=O)N2CCCCC2)C1 | 572 | > 3000 | 134 | < 0.19
